SENP8 block-1 – SENP8 protease inhibition | Q96LD8 | purified SENP8, Z-RLRGG-aminoluciferin cleavage, luminescence | inhibition, % at 10 µM | actives 1.2% (n = 330,000) | AID 2540; in the data active means inhibition above about 50%
UBC13 polyUb – blocks human UBC13 polyubiquitin chain formation. AID 485273. TR-FRET. inhibition, % at 20 µM. actives 0.47% (n = 330,000); in the data active means inhibition above about 45%, passing the limit was not always enough
Target sequence (P61088 whole entry, looked up): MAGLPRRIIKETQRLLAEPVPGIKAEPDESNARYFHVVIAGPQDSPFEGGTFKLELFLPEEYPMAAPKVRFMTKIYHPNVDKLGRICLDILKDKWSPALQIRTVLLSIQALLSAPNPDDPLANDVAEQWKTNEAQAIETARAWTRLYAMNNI
SENP6 block – inhibitors of human SENP6 protease; Q9GZR1; Recombinant SENP6 catalytic domain, aminoluciferin luminescence; inhibition, % at 10 µM; actives 1.8% (n = 330,000);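 active means inhibition above about 50% at the single tested dose, limit read from the data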
SENP7 inh – inhibitors of human SENP7 protease | recombinant SENP7, Z-RLRGG-aminoluciferin luminescence, 40 min | AID 434973 | inhibition, % at 5 µM | Q9BQF6 | actives 1.5% (n = 330,000);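 active means inhibition above about 50% at the single test dose, limit read from the data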
Target sequence (Q9BQF6 706-1050 limits assumed): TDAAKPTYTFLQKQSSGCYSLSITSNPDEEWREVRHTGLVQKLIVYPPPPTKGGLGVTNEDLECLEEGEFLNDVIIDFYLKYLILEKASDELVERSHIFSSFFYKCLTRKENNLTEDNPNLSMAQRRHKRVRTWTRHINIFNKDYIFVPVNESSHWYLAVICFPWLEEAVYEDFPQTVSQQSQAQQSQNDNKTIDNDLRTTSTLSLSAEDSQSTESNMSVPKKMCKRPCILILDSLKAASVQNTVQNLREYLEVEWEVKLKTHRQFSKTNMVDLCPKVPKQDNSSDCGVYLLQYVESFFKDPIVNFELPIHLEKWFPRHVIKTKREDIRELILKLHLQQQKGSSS
Apaf-1 inh – inhibitors of human Apaf-1 apoptosome; O14727; reconstituted apoptosome caspase-3 activity, DEVD-Rh110 fluorescence; inhibition, % at 20 µM; actives 0.71% (n = 330,000); AID 489030; active means inhibition of at least 40% at 20 µM
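Material: biochemical Apaf-1 apoptosome reconstitution. Medium: Hepes buffer, pH 7.5. Also added: cytochrome c activation, bis-DEVD rhodamine 110 substrate. Timing: 30 min compound preincubation, 50 min activation, room temperature. Measured by: rhodamine 110 fluorescence at Ex 480/Em 540 nm.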
SENP8 block-2 – blocks human SENP8 cleavage of Nedd8 substrate; recombinant SENP8, Nedd8 substrate fluorescence; actives 0.64% (n = 360,000); inhibition, % at 20 µM; AID 602440; in the data active means inhibition mostly above about 40%, no sharp cut-off; inactive means mostly below about 27%
SENP8 conf – confirmation of human SENP8 protease inhibitors | inhibition, % at 12.5 µM | shares compounds with SENP7 inh | AID 488912 | Recombinant SENP8, Z-RLRGG-aminoluciferin luminescence, 60 min | actives 40% (n = 6,200);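 active means mean inhibition across replicates above about 50%, limit read from the data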
SENP6 confirm – confirmation of human SENP6 protease inhibitors | shares compounds with SENP7 inh | recombinant SENP6, Z-RLRGG-aminoluciferin luminescence | inhibition, % at 12.5 µM | actives 58% (n = 6,200) | AID 488915
SENP7 confirm – human SENP7 inhibition, confirmed; shares compounds with SENP7 inh; recombinant SENP7, Z-RLRGG-aminoluciferin luminescence, 40 min; inhibition, % at 12.5 µM; actives 69% (n = 6,200); AID 488917
Casp3 SENP sel – inhibits human caspase-3 in SENP selectivity test; shares compounds with SENP7 inh; purified caspase-3, Z-DEVD-aminoluciferin luminescence, 60 min; inhibition, % at 12.5 µM; actives 60% (n = 6,200);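 active means mean inhibition above about 50%, limit read from the data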
Target sequence (P42574 28-227 limits assumed): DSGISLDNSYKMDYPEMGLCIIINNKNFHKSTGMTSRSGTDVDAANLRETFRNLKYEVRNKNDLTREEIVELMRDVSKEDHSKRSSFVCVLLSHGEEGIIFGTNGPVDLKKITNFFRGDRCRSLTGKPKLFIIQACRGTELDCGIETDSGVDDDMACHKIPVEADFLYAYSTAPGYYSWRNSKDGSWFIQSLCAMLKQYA
SENP luc ctr – counter-screen for SENP inhibitors: luminescence interference. shares compounds with SENP7 inh. Pre-incubated SENP8/Z-RLRGG-aminoluciferin, luciferase luminescence interference. inhibition, % at 12.5 µM. actives 39% (n = 6,200);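 active means mean inhibition above about 50% when retested at one dose, limit read from the data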
Apaf-1 inh conf – confirmation of Apaf-1 inhibitors; actives 25% (n = 1,800); inhibition, % at 20 µM; AID 504614; reconstituted apoptosome, caspase-3 DEVD-Rh110 fluorescence; shares compounds with Apaf-1 inh;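 active means mean inhibition of at least 40% at 20 µM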
Rh110 interf inh – Rh110 signal interference in Apaf-1 inhibitor counter-screen. 1,800 tested, under 10 active. activation (fluorescence interference), % at 20 µM. Rh110 fluorescence interference, quenched caspase reaction. AID 504615. shares compounds with Apaf-1 inh;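 active means signal rise of 40% or more at 20 µM, treated as a fluorescence artifact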
Apaf1 inh interf – counter-screen for Apaf-1 inhibitors: fluorescence interference, dose response; shares compounds with Apaf-1 inh; fluorescence interference counterscreen, Apaf-1 assay format; IC50, µM; 460 tested, under 10 active; call rule not given here
Large screens that a line does not name were inactive (follow-up assays come after a bar, where shown). Sampled rows, rich in hits. Any-hit rate of the full collection: about 3%.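 How the source made its calls, unless noted: active means mean inhibition above about 50% in the one-dose retest (limit read from the data); inactive means the rest.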

CC(=O)N1CCN(C2=Nc3cccc4cccc2c34)CC1	SENP8 block-1 67, SENP6 block 81, Apaf-1 inh 80 | SENP8 conf inactive | SENP6 confirm inactive | SENP7 confirm inactive | Casp3 SENP sel inactive | SENP luc ctr inactive | Apaf-1 inh conf inactive | Rh110 interf inh inactive
Nc1c(C(=O)NCc2ccc3c(c2)OCO3)c2nc3ccccc3nc2n1CCCN1CCOCC1	SENP8 block-1 91, SENP6 block 92, Apaf-1 inh 90 | SENP8 conf inactive | SENP6 confirm inactive | SENP7 confirm inactive | Casp3 SENP sel inactive | SENP luc ctr inactive | Apaf-1 inh conf 44 | Rh110 interf inh inactive | Apaf1 inh interf inactive
CO[C@H]1CN(C)C(=O)c2cc(NC(=O)c3cc(C)on3)ccc2OC[C@@H](C)N(C(=O)C2CC2)C[C@H]1C	none (no result: SENP8 block-1, UBC13 polyUb, SENP6 block, SENP7 inh, Apaf-1 inh)
Cc1ccc(C(=O)C=Cc2ccc3c(c2)OCO3)c(C)c1	none (no result: SENP8 block-1, UBC13 polyUb, SENP6 block, SENP7 inh, Apaf-1 inh)
COc1ccccc1/C=C1/C(=O)N(c2ccccc2)N=C1C	SENP7 inh 60, Apaf-1 inh 93 | SENP8 conf inactive | SENP6 confirm inactive | SENP7 confirm inactive | Casp3 SENP sel inactive | SENP luc ctr inactive | Apaf-1 inh conf inactive | Rh110 interf inh inactive
COc1ccc2c(c1)Cc1sc(NC(=O)c3ccccc3)nc1-2	SENP8 block-1 91, SENP6 block 95, SENP7 inh 90, Apaf-1 inh 83 | SENP8 conf inactive | SENP6 confirm 65 | SENP7 confirm 88 | Casp3 SENP sel 66 | SENP luc ctr inactive | Apaf-1 inh conf 60 | Rh110 interf inh inactive | Apaf1 inh interf inactive
Cc1nn(-c2ccccc2)c(N)c1N=Nc1cccnc1	none
O=C(NCCN1CCOCC1)c1cccc(S(=O)(=O)N(Cc2ccccc2)c2ccccc2)c1	none
O=[N+]([O-])c1ccc(O)c(C=Nc2cccc3ncccc23)c1	SENP8 block-1 75, SENP6 block 90, Apaf-1 inh 91 | SENP8 conf inactive | SENP6 confirm inactive | SENP7 confirm inactive | Casp3 SENP sel inactive | SENP luc ctr inactive | Apaf-1 inh conf inactive | Rh110 interf inh inactive
CCCCCCN1C[C@H](O)[C@@H](n2cc(C3CC3)nn2)C[C@@H]1c1ccccc1	none (no result: SENP8 block-1, UBC13 polyUb, SENP6 block, SENP7 inh, Apaf-1 inh)
CC1CCc2nc3sc4c(c3c(N)c2C1)CCCC4 (centres undefined)	none
Nc1sc2c(c1C(=O)NCCc1ccccc1)CCCC2	none (no result: SENP8 block-1, UBC13 polyUb, SENP6 block, SENP7 inh, Apaf-1 inh)
Cc1ccc(Nc2cc(=O)oc3ccccc23)c(C)c1	none
O=c1[nH]c(Nc2ccccc2)cc2ccccc12	SENP8 block-1 96, SENP6 block 89, SENP7 inh 94, Apaf-1 inh 96 | SENP8 conf 55 | SENP6 confirm 80 | SENP7 confirm 59 | Casp3 SENP sel inactive | SENP luc ctr inactive | Apaf-1 inh conf 94 | Rh110 interf inh inactive | Apaf1 inh interf inactive
COc1ccc2c(c1)Cc1sc(NC(=O)c3cccs3)nc1-2	SENP8 block-1 96, SENP6 block 92, SENP7 inh 94, Apaf-1 inh 87 | SENP8 conf 67 | SENP6 confirm 75 | SENP7 confirm 99 | Casp3 SENP sel 77 | SENP luc ctr inactive | Apaf-1 inh conf 44 | Rh110 interf inh inactive | Apaf1 inh interf inactive
Cc1c(Cl)cnc(NC(=O)COC(=O)c2ccc([N+](=O)[O-])s2)c1Cl	SENP6 block 71, Apaf-1 inh 40 | SENP8 conf inactive | SENP6 confirm 76 | SENP7 confirm inactive | Casp3 SENP sel inactive | SENP luc ctr inactive | Apaf-1 inh conf inactive | Rh110 interf inh inactive
CCc1ccc2cccc3c2c1N=CN3C	SENP6 block 57, Apaf-1 inh 87, SENP8 block-2 84 | SENP8 conf inactive | SENP6 confirm inactive | SENP7 confirm inactive | Casp3 SENP sel inactive | SENP luc ctr inactive | Apaf-1 inh conf inactive | Rh110 interf inh inactive
O=[N+]([O-])c1cccc(C=Nc2cccc3ccccc23)c1O	SENP8 block-1 85, SENP6 block 88, Apaf-1 inh 93 | SENP8 conf inactive | SENP6 confirm inactive | SENP7 confirm inactive | Casp3 SENP sel inactive | SENP luc ctr inactive | Apaf-1 inh conf 44 | Rh110 interf inh inactive | Apaf1 inh interf inactive
CCCS(=O)(=O)NC(=O)C1(C)CCCN(C(=O)C2(c3ccc(Cl)cc3)CCCC2)C1 (centres undefined)	none (no result: SENP8 block-1, UBC13 polyUb, SENP6 block, SENP7 inh, Apaf-1 inh)
Nc1ccc(Br)c2cccnc12	SENP8 block-1 75, SENP6 block 85, SENP7 inh 62, Apaf-1 inh 85 | SENP8 conf inactive | SENP6 confirm 63 | SENP7 confirm inactive | Casp3 SENP sel inactive | SENP luc ctr inactive | Apaf-1 inh conf 46 | Rh110 interf inh inactive | Apaf1 inh interf inactive
CCN(C(=S)Nc1cccnc1)c1cccc2ccccc12	SENP8 block-1 51, SENP6 block 87, SENP7 inh 54, Apaf-1 inh 85 | SENP8 conf inactive | SENP6 confirm inactive | SENP7 confirm inactive | Casp3 SENP sel inactive | SENP luc ctr inactive | Apaf-1 inh conf inactive | Rh110 interf inh inactive
O=C(O)CCC(=O)N1CCc2cc(S(=O)(=O)NC3CCCc4ccccc43)ccc21 (centres undefined)	none
N#Cc1c(NC(=O)c2ccc(Br)o2)n(-c2ccccc2)c2nc3ccccc3nc12	SENP8 block-1 93, SENP7 inh 77, Apaf-1 inh 96 | SENP8 conf inactive | SENP6 confirm 90 | SENP7 confirm 82 | Casp3 SENP sel inactive | SENP luc ctr inactive | Apaf-1 inh conf 87 | Rh110 interf inh inactive | Apaf1 inh interf inactive
CCCCn1c(NC(C)=O)c(C#N)c2nc3ccccc3nc21	SENP6 block 97, SENP7 inh 66, Apaf-1 inh 84 | SENP8 conf inactive | SENP6 confirm inactive | SENP7 confirm inactive | Casp3 SENP sel inactive | SENP luc ctr inactive | Apaf-1 inh conf inactive | Rh110 interf inh inactive
O=C(CNc1cccc2ccccc12)N/N=C/c1ccccn1	SENP8 block-1 71, SENP6 block 83, Apaf-1 inh 48 | SENP8 conf inactive | SENP6 confirm inactive | SENP7 confirm inactive | Casp3 SENP sel inactive | SENP luc ctr inactive | Apaf-1 inh conf inactive | Rh110 interf inh inactive

Source: PubChem BioAssay
